Data on 3 molecules can be found in ChEMBL document CHEMBL1140708, “Synthesis and in vivo evaluation of halogenated N,N-dimethyl-2-(2'-amino-4'-hydroxymethylphenylthio)benzylamine derivatives as PET serotonin transporter ligands” (J Med Chem, 2008).

Bounds are passed on as bounds.

Data set [1] concerns the target Sodium-dependent dopamine transporter (Homo sapiens, UniProt Q01959). Put plainly: Displacement of [125I]RTI-55 from human DAT expressed in MDCK cells. It is filed as cell-based. A digest of the protocol:
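MDCK cells stably expressing hDAT, grown to confluency in DMEM with 10% FBS and Geneticin, harvested in PBS/0.53 mM EDTA. Membranes (30–70 µg protein) were incubated 1 h at room temperature with 2.0 nM [125I]RTI-55 in 42 mM sodium phosphate/320 mM sucrose, pH 7.4. Competitor: 12 concentrations, 10^-13 to 10^-5 M, in triplicate. Filtered through PEI-soaked GF/B filters; Ki averaged over ≥2 assays.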
Background: Loss of bound radioactivity is the signal in a displacement assay; it reports binding, not function.

The species named for data set [2] is Homo sapiens. Description: Selectivity for human DAT to human SERT. A digest of the protocol: (§1)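 Ratio of Ki at hDAT or hNET to Ki at hSERT. Ki values come from competition binding on transfected cell membranes: [125I]RTI-55 (MDCK-hDAT), [3H]nisoxetine (HEK-hNET) or [3H]citalopram (HEK-hSERT); 12 competitor concentrations from 10^-13 to 10^-5 M.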
For data set [3], the species on record is Homo sapiens. Put plainly: Selectivity for human NET to human SERT. A digest of the protocol: as §1
A short description of data set [4]: Partition coefficient, log P at pH 7.4. The format is physicochemical. As to conditions: octanol/water. A digest of the protocol: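 Each 11C-labelled radiotracer was partitioned between 1-octanol and 0.02 M phosphate buffer at pH 7.4.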
Data set [5] concerns Caudate. Put plainly: Drug uptake in cynomolgus monkey caudate after 55 mins. The format is ADME, tissue-based, Macaca fascicularis, Caudate nucleus. The settings on record: in vivo. A digest of the protocol: (§2)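 Chase microPET scans in the same male cynomolgus monkey after i.v. 11C radiotracer (6.90–18.10 mCi). R,S-citalopram·HBr, 1.5 mg/kg, was given i.v. as a 30 s bolus at 45 min (ratios at 45 and 85 min) or 60 min (ratios at 55 and 115 min) post-tracer. Value is the region-to-cerebellum activity ratio before and after citalopram.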

Data set [6] relates to Caudate. Description: Drug uptake in cynomolgus monkey caudate in presence of citalopram after 115 mins. It is filed as ADME, tissue-based, Macaca fascicularis, Caudate nucleus. The settings on record: in vivo. A digest of the protocol:
as §2

The test system of data set [7] is Putamen. Description: Drug uptake in cynomolgus monkey putamen after 55 mins. The format is ADME, tissue-based, Macaca fascicularis. The settings on record: in vivo. A digest of the protocol:
as §2

For data set [8], the system named is Putamen. Put plainly: Drug uptake in cynomolgus monkey putamen in presence of citalopram after 115 mins. It is filed as ADME, tissue-based, Macaca fascicularis. The settings on record: in vivo. A digest of the protocol: as §2
Data set [9] concerns Thalamus. Put plainly: Drug uptake in cynomolgus monkey thalamus after 55 mins. It is filed as ADME, tissue-based, Macaca fascicularis. As to conditions: in vivo. A digest of the protocol: as §2
Data set [10] relates to Thalamus. Put plainly: Drug uptake in cynomolgus monkey thalamus in presence of citalopram after 115 mins. It is filed as ADME, tissue-based, Macaca fascicularis. The settings on record: in vivo. A digest of the protocol:
as §2

The test system of data set [11] is Midbrain. Put plainly: Drug uptake in cynomolgus monkey midbrain after 55 mins. As to conditions: in vivo. It is filed as ADME, tissue-based, Macaca fascicularis. A digest of the protocol:
as §2

Data set [12] concerns Midbrain. Description: Drug uptake in cynomolgus monkey midbrain in presence of citalopram after 115 mins. It is filed as ADME, tissue-based, Macaca fascicularis. The settings on record: in vivo. A digest of the protocol: as §2
Data set [13] deals with Pons. Description: Drug uptake in cynomolgus monkey pons after 55 mins. The format is ADME, tissue-based, Macaca fascicularis. The settings on record: in vivo. A digest of the protocol:
as §2

Data set [14] concerns Pons. Put plainly: Drug uptake in cynomolgus monkey pons in presence of citalopram after 115 mins. The settings on record: in vivo. The format is ADME, tissue-based, Macaca fascicularis. A digest of the protocol:
as §2

In data set [15] the test system is Medulla. Description: Drug uptake in cynomolgus monkey medulla after 55 mins. The settings on record: in vivo. It is filed as ADME, tissue-based, Macaca fascicularis, Medulla of organ. A digest of the protocol: as §2
Data set [16] concerns Medulla. Put plainly: Drug uptake in cynomolgus monkey medulla in presence of citalopram after 115 mins. It is filed as ADME, tissue-based, Macaca fascicularis, Medulla of organ. As to conditions: in vivo. A digest of the protocol: as §2
Data set [17] concerns Occipital cortex. Description: Drug uptake in cynomolgus monkey occipital cortex after 55 mins. It is filed as ADME, tissue-based, Macaca fascicularis. As to conditions: in vivo. A digest of the protocol: as §2
The subject of data set [18] is Occipital cortex. Description: Drug uptake in cynomolgus monkey occipital cortex in presence of citalopram after 115 mins. As to conditions: in vivo. It is filed as ADME, tissue-based, Macaca fascicularis. A digest of the protocol:
as §2

In data set [19] the test system is Frontal cortex. Description: Drug uptake in cynomolgus monkey frontal cortex after 55 mins. It is filed as ADME, tissue-based, Macaca fascicularis. As to conditions: in vivo. A digest of the protocol: as §2
For data set [20], the system named is Frontal cortex. Put plainly: Drug uptake in cynomolgus monkey frontal cortex in presence of citalopram after 115 mins. The format is ADME, tissue-based, Macaca fascicularis. As to conditions: in vivo. A digest of the protocol:
as §2

The test system of data set [21] is Caudate. Description: Drug uptake in cynomolgus monkey caudate after 85 mins. It is filed as ADME, tissue-based, Macaca fascicularis, Caudate nucleus. The settings on record: in vivo. A digest of the protocol: (§3)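 Baseline microPET (Concorde P4) scans in one anesthetized adult male cynomolgus monkey (7.50–8.35 kg) after i.v. radiotracer. Attenuation correction used a 68Ge transmission scan; OSEM reconstruction, 3 mm resolution. Value is the region-of-interest to cerebellum activity ratio at 85 min post-injection.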

For data set [22], the system named is Midbrain. Description: Drug uptake in cynomolgus monkey midbrain after 85 mins. It is filed as ADME, tissue-based, Macaca fascicularis. As to conditions: in vivo. A digest of the protocol: as §3
The test system of data set [23] is Putamen. Description: Drug uptake in cynomolgus monkey putamen after 85 mins. The format is ADME, tissue-based, Macaca fascicularis. As to conditions: in vivo. A digest of the protocol:
as §3

Data set [24] has as its system Thalamus. Description: Drug uptake in cynomolgus monkey thalamus after 85 mins. It is filed as ADME, tissue-based, Macaca fascicularis. As to conditions: in vivo. A digest of the protocol: as §3
Data set [25] deals with Pons. Put plainly: Drug uptake in cynomolgus monkey pons after 85 mins. It is filed as ADME, tissue-based, Macaca fascicularis. The settings on record: in vivo. A digest of the protocol: as §3
The test system of data set [26] is Medulla. Put plainly: Drug uptake in cynomolgus monkey medulla after 85 mins. The format is ADME, tissue-based, Macaca fascicularis, Medulla of organ. The settings on record: in vivo. A digest of the protocol:
as §3

Data set [27] has as its system Occipital cortex. Description: Drug uptake in cynomolgus monkey occipital cortex after 85 mins. The format is ADME, tissue-based, Macaca fascicularis. As to conditions: in vivo. A digest of the protocol:
as §3

Data set [28] concerns Frontal cortex. Description: Drug uptake in cynomolgus monkey frontal cortex after 85 mins. It is filed as ADME, tissue-based, Macaca fascicularis. The settings on record: in vivo. A digest of the protocol:
as §3

In data set [29] the target is Sodium-dependent serotonin transporter (Homo sapiens, UniProt P31645). Put plainly: Displacement of [3H]citalopram from human SERT expressed in HEK293 cells. It is filed as cell-based. A digest of the protocol:
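Membranes (30–70 µg protein) from HEK-293 cells stably expressing hSERT, grown in DMEM/10% FBS/Geneticin. Incubated 2 h at room temperature with [3H]citalopram in 53 mM Tris, 126 mM NaCl, 5.3 mM KCl, pH 7.9. Competitor: 12 concentrations, 10^-13 to 10^-5 M, in triplicate. Rapid filtration on GF/B with cold buffer washes; Ki averaged from ≥2 separate assays.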

Data set [30] has as its target Sodium-dependent noradrenaline transporter (Homo sapiens, UniProt P23975). Put plainly: Displacement of [3H]nisoxetine from human NET t expressed in HEK293 cells. The format is cell-based. A digest of the protocol:
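Membranes (30–70 µg protein) from HEK-293 cells stably expressing hNET. Equilibrium with [3H]nisoxetine for 4 h at 4 °C in 53 mM Tris, 320 mM NaCl, 5.3 mM KCl, pH 7.4 at 4 °C. Competitor: 12 concentrations, 10^-13 to 10^-5 M, in triplicate. Ended by vacuum filtration through PEI-presoaked GF/B filters; Ki averaged from at least two assays, each in duplicate.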

Chain of Sodium-dependent dopamine transporter (Q01959 whole entry): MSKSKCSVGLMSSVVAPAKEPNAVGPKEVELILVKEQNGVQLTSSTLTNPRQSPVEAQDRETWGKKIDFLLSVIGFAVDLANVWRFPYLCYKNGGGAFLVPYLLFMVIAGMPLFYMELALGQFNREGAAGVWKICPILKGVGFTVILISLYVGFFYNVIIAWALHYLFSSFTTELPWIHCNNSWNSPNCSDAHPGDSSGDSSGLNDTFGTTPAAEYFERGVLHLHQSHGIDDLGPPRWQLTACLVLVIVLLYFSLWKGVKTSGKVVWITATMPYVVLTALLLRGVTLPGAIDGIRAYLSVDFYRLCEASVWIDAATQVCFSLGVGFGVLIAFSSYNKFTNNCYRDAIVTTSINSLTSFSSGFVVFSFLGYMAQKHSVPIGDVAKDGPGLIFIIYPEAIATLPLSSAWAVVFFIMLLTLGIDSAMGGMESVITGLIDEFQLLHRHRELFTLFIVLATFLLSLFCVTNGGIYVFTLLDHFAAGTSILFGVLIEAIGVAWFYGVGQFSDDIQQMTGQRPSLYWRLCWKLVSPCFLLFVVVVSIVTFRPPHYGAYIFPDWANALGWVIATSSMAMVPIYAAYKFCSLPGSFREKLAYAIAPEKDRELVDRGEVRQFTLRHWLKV
Chain of Sodium-dependent serotonin transporter (P31645 whole entry): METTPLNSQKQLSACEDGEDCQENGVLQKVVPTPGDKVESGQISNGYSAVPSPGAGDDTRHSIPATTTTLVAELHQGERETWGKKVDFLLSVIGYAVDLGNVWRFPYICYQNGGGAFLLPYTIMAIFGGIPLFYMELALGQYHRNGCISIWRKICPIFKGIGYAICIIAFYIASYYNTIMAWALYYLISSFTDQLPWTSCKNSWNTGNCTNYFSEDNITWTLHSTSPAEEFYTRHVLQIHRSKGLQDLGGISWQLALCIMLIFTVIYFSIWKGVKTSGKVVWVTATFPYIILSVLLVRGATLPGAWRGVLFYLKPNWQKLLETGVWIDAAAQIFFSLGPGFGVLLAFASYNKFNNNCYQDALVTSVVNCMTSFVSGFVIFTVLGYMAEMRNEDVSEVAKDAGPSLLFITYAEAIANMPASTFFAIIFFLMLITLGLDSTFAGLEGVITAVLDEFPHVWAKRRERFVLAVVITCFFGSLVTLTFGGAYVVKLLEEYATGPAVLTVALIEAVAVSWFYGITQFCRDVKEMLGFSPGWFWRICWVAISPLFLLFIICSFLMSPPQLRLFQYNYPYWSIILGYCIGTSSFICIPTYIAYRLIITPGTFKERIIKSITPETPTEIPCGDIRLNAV
Chain of Sodium-dependent noradrenaline transporter (P23975 whole entry): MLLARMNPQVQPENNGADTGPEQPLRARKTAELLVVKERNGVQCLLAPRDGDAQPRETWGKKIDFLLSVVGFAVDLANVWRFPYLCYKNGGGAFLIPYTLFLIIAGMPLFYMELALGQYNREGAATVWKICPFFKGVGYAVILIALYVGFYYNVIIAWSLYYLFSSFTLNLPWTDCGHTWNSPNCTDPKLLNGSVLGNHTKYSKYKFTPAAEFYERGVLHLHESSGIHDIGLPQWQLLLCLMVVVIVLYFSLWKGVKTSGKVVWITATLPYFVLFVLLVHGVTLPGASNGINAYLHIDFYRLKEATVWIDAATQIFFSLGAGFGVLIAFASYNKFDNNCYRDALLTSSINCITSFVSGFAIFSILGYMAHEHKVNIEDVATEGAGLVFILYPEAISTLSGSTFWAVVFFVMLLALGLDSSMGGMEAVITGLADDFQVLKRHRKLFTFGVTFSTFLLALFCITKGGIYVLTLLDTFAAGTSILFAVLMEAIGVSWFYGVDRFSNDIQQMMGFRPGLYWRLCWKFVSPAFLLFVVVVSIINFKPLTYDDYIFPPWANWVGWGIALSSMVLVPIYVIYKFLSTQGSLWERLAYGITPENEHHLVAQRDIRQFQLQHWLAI

Molecule `CN(C)Cc1ccccc1Sc1ccc(CO)cc1N` had a Ki in [1] greater than 1000 nM. Also, the figures for the Ratio Ki in the data set listed under Homo sapiens [2] and in the data set filed under Homo sapiens [3] were greater than 1000 and 532, respectively. The logD in [4] was found to be 1.6.

On to `CN([11CH3])Cc1cc(Br)ccc1Sc1ccc(CO)cc1N`, for which the Ratio in the data set with Caudate [5] is 1.4; in the data set on Caudate [6], 1; in the data set on Putamen [7] it was 1.6; with Putamen [8] it was 1.2; in the data set with Thalamus [9], 1.8; in the data set on Thalamus [10], 1.4. Besides, the Ratio stood at 2.4 in the data set on Midbrain [11]; 1.2 with Midbrain [12]; 2 in the data set on Pons [13]; 1.23 with Pons [14]; 2.3 with Medulla [15]; 1.1 with Medulla [16]. The Ratio with Occipital cortex [17] was determined as 1.35; in the data set with Occipital cortex [18], 1.1; in the data set with Frontal cortex [19], 1; in the data set with Frontal cortex [20] it was 1; in the data set with Caudate [21], 1.7; in the data set with Midbrain [22] it was 3.24. Also, the Ratio amounted to 2.4 with Putamen [23]; 2.3 in the data set on Thalamus [24]; 2.8 in the data set on Pons [25]; 2.6 with Medulla [26]; 1.34 with Occipital cortex [27]; 1.06 in the data set on Frontal cortex [28]. Further, in data set [4], the logD came to 2.63.

Consider `CN(C)Cc1cc(Br)ccc1Sc1ccc(CO)cc1N`, for which the Ki in [29] stood at 0.29 nM; in [1] it was 221 nM; in [30], 725 nM. In addition, the results for the Ratio Ki in the data set listed under Homo sapiens [2] and in the data set filed under Homo sapiens [3] were 762 and greater than 2000, respectively.

One may read the Ki as a measure of affinity in units of concentration, obtained from inhibition or displacement. The term logD denotes the decadic logarithm of the distribution of all forms, ionised or not, between an organic phase and buffer at a given pH.
